Data set [1] relates to MCF-10A mammary epithelial cells. As to the kind of experiment: Cytotoxicity assay. Type of data set: cell-based. The note with it: 24 h, MTT.
Data set [2] relates to MDA-MB-231 cells. As to the kind of experiment: Lactate dehydrogenase. Type of data set: cell-based. The note with it: MDA-MB-231, effective anticancer concentrations, 24 h. In a few lines: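 MDA-MB-231 cells were seeded at 3 × 10^4 cells/well and allowed to attach, then exposed to test compound in medium with 5% FBS for 24 h at 37 °C, 5% CO2. Controls: Triton X-100 wells (maximum release) and […], in triplicate. Supernatant was incubated with NAD+/lactic acid/INT/diaphorase for 30 min at rt, and A490 was read. % cytotoxicity was calculated relative to spontaneous and maximum release.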

Data set [3] addresses MST1R (RON) (Homo sapiens, UniProt Q04912). As to the kind of experiment: SelectScreen kinase profiling, MST1R. As to conditions: read-out: Mean % inhibition at 10 μM, MST1R (RON), 10 μM. Type of data set: biochemical. In short, it runs like this:
(§1)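 Test compound was screened at a single 10 μM concentration through an outsourced kinase selectivity panel (SelectScreen). Percent inhibition of each kinase was determined by time-resolved FRET assay.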

The test system of data set [4] is c-Met phosphorylation in MDA-MB-231 cells. The experiment in a line: Western blot of c-Met phosphorylation in cells. Type of data set: cell-based, human. As to conditions: MDA-MB-231, Western blot, 72 h.
The subject of data set [5] is MDA-MB-231/GFP tumor cells. The experiment in a line: Breast cancer xenograft in athymic nude mice. Type of data set: in vivo. As to conditions: 10 mg/kg i.p., 3X/week, throughout the study. In a few lines: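 Female athymic nude mice (5–6 weeks old) received 1 × 10^6 MDA-MB-231/GFP cells in RPMI-1640 into the mammary fat pad. At about 50 mm3 (day 10), mice were randomized, 5 per group. Test compound was dissolved as a DMSO stock, diluted in sterile PBS with 0.1% Tween 80, and given i.p. at 10 mg/kg three times weekly. Controls got the same vehicle volume. Body weight was monitored regularly.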

In data set [6] the target is ABL1 (Homo sapiens, UniProt P00519). The experiment in a line: SelectScreen kinase profiling, ABL1. Type of data set: biochemical. The note with it: read-out: Mean % inhibition at 10 μM, ABL1, 10 μM. In short, it runs like this: as §1
Chain of ABL1 (P00519 whole entry): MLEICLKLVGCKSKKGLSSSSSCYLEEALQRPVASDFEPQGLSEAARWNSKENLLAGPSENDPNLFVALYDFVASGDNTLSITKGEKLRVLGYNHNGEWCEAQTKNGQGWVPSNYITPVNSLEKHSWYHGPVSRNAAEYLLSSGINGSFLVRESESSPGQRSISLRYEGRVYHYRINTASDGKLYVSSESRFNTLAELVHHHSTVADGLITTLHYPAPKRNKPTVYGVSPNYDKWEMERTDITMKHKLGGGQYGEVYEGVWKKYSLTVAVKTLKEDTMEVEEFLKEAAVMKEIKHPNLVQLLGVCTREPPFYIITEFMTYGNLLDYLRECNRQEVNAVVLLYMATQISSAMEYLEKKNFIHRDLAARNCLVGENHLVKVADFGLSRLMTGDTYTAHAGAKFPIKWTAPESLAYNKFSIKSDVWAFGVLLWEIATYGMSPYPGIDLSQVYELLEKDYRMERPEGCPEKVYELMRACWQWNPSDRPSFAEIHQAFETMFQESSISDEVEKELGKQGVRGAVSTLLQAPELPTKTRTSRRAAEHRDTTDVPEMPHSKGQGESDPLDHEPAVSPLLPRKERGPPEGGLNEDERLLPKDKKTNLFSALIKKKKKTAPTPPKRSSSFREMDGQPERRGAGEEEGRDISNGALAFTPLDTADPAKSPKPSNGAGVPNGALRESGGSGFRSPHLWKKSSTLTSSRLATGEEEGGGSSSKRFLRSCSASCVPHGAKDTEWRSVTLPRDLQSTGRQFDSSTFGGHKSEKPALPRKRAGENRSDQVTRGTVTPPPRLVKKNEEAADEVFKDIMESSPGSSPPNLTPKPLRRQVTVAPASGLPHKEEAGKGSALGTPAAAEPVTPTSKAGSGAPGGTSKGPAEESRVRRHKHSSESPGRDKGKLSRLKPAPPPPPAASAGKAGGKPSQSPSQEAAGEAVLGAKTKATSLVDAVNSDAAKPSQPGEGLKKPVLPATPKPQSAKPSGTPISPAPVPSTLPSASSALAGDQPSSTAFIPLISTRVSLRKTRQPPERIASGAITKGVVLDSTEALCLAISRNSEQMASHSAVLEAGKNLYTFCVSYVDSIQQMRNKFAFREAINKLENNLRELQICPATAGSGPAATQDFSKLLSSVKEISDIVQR
The target of data set [7] is IGF1R (Homo sapiens, UniProt P08069). As to the kind of experiment: SelectScreen kinase profiling, IGF1R. It counts as biochemical. The note with it: read-out: Mean % inhibition at 10 μM, IGF1R, 10 μM. In short, it runs like this: as §1
Chain of IGF1R (P08069 31-1367): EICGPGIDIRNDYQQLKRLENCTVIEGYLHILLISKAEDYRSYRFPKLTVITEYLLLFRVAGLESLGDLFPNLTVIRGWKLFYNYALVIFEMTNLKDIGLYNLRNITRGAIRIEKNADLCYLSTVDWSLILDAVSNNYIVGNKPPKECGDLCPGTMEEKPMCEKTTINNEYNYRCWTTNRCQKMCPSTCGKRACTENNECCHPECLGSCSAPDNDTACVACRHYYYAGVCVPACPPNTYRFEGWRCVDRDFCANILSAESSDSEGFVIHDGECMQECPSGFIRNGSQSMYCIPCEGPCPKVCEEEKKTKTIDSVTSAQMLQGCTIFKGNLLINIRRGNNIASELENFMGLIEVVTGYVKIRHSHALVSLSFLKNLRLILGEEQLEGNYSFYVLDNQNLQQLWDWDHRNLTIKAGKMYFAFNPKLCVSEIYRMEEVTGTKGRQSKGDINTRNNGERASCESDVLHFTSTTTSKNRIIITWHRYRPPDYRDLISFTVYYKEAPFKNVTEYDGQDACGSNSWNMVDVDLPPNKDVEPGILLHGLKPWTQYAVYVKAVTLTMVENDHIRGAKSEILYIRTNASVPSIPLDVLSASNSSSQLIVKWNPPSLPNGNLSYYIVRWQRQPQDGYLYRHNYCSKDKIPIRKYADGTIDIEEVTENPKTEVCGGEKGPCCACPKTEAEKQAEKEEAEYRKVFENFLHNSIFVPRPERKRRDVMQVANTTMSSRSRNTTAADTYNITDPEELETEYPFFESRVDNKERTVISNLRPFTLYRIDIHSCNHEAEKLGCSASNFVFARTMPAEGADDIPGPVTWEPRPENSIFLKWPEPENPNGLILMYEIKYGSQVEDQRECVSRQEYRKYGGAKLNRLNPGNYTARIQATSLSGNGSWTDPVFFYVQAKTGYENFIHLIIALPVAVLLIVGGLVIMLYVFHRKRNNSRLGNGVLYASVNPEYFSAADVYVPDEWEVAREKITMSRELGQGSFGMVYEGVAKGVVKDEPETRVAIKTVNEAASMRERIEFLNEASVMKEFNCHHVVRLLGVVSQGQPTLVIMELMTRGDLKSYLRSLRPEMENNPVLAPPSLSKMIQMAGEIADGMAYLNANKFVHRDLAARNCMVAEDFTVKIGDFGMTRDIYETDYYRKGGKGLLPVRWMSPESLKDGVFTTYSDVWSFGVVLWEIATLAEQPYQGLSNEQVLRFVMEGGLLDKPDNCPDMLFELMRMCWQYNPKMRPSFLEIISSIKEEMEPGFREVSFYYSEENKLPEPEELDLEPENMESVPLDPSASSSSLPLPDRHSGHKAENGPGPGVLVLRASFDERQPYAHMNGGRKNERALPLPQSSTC
In data set [8] the target is ERBB2 (HER2) (Homo sapiens, UniProt P04626). The experiment in a line: SelectScreen kinase profiling, HER2. It counts as biochemical. As to conditions: read-out: Mean % inhibition at 10 μM, ERBB2 (HER2), 10 μM. In short, it runs like this:
as §1

In data set [9] the test system is p-Akt, p-mTOR, p-FAK, paxillin, p-MAPK in MDA-MB-231 cells. The experiment in a line: Western blot of c-Met downstream effectors in cells. Type of data set: cell-based, human. The note with it: MDA-MB-231, Western blot. In a few lines:
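MDA-MB-231 cells were seeded at 5 × 10^5 per 100 mm dish, attached overnight, then treated with test compound or DMSO vehicle for 72 h in serum-reduced medium with 10 ng/ml HGF. Lysates (30 μg) were run on Tris/glycine/SDS gels and transferred to PVDF. Blots were blocked 2 h in 5% BSA/TBST, probed with primary antibodies overnight at 4 °C and HRP secondaries 1 h at rt, and detected by chemiluminescence.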
On the technique in general: Immunoblotting shows a protein as a band on a membrane.

The subject of data set [10] is p-c-Met in MDA-MB-231/GFP tumors. As to the kind of experiment: Western blot of p-c-Met in excised xenograft tumors. It counts as in vivo, athymic nude mice. As to conditions: 10 mg/kg i.p., 3X/week, vs vehicle-treated control. In a few lines:
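Xenografts were MDA-MB-231/GFP cells in the mammary fat pad of female athymic nude mice, 5 per group. Test compound (i.p., 10 mg/kg, 3×/week) or vehicle (DMSO stock diluted in PBS/0.1% Tween 80) was given. At termination, tumors were excised, snap-frozen, homogenized and lysed. Lysates were immunoblotted for p-c-Met: SDS gels, PVDF, 5% BSA/TBST block, primary antibodies overnight at 4 °C, HRP secondaries, chemiluminescence.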

As usually defined, the inhibition is the drop in the measured response relative to a control, in per cent.

Chain of MST1R (RON) (Q04912 25-1400): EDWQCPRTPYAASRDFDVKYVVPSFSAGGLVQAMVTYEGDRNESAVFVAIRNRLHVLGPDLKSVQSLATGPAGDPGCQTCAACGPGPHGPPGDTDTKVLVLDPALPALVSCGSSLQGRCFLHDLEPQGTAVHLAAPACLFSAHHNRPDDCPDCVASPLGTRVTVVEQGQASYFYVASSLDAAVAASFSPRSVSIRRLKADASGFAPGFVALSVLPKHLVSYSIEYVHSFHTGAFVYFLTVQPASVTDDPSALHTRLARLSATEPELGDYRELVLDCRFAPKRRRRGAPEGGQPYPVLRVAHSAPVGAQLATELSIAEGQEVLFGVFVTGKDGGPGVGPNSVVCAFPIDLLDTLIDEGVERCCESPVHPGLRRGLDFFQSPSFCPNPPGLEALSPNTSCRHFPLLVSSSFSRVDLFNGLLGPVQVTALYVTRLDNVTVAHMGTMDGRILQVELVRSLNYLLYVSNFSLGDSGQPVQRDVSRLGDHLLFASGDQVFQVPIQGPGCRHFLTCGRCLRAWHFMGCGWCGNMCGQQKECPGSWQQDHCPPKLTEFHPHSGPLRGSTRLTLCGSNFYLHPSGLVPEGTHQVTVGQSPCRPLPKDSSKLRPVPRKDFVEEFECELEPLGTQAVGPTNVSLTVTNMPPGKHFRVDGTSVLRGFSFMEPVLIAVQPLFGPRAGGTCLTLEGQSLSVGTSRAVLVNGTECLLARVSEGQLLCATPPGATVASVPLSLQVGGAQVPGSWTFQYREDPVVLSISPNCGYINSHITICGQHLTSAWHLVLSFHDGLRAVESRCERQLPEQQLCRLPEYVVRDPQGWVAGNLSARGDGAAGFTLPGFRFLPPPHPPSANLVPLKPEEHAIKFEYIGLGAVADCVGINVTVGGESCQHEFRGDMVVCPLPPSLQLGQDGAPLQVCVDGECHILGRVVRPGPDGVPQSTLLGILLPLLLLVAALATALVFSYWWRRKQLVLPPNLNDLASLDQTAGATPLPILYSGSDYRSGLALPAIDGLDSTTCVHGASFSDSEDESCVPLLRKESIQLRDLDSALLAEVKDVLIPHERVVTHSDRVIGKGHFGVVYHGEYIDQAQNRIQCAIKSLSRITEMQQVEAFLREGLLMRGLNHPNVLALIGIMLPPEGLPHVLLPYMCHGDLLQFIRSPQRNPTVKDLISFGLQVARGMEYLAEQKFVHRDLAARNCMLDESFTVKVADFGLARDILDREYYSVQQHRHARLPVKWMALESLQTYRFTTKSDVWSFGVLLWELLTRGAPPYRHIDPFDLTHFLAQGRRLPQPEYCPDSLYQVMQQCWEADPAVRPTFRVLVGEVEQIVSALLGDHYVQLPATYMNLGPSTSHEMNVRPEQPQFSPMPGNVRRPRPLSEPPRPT
Chain of ERBB2 (HER2) (P04626 23-1255): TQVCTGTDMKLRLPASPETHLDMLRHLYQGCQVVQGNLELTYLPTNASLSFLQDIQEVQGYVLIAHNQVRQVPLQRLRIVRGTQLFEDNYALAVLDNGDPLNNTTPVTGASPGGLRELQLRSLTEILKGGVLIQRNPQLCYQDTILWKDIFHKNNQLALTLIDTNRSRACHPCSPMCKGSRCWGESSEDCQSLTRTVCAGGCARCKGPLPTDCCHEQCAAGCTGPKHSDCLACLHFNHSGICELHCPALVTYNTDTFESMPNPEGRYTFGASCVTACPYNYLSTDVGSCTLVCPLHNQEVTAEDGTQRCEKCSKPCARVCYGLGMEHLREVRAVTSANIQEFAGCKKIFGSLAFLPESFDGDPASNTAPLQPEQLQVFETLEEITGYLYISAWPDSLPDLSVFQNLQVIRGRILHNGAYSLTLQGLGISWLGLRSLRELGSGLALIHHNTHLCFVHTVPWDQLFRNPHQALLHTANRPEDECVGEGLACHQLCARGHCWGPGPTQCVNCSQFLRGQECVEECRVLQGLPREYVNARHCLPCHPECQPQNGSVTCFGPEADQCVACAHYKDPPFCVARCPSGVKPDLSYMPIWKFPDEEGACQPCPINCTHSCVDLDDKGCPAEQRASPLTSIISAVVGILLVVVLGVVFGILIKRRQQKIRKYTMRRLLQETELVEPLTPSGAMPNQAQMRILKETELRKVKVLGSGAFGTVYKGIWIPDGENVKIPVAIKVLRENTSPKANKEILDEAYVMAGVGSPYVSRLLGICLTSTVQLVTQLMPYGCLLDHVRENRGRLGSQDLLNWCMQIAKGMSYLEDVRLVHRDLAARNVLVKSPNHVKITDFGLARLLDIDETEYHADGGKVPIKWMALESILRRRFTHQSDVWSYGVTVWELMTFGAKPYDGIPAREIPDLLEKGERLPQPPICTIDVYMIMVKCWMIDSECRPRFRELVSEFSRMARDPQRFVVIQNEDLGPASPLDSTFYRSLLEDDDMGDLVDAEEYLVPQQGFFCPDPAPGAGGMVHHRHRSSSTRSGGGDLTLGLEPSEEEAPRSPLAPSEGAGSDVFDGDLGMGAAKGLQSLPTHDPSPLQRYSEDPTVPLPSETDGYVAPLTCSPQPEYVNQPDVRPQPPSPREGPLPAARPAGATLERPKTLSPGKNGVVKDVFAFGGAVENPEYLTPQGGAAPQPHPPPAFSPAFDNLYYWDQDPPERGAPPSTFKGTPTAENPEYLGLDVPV

For `C/C1=C\[C@H](OC(=O)Nc2cc(C(F)(F)F)cc(C(F)(F)F)c2)C[C@](C)(O)/C=C/[C@H](C(C)C)CC/C(C)=C/CC1` [Compound 20, 6-O-[(N-(3,5-bis-(trifluoromethyl)phenyl)carbamoyl)]-(1S,2E,4S,7E,11E)-2,7,11-cembratriene-4,6-diol], the “cellular death at effective doses” value in data set [1] is “didn’t induce a significant cellular death”. The “LDH release (necrosis marker)” value in data set [2] is given as “minimal”. For the same compound, the inhibition at 10 µM was 30 to 35% in data set [3], 30 to 35% in data set [6], 30 to 35% in data set [7] and 23% in data set [8]. Besides, the “effect on p-Met (phosphorylated c-Met) level” value in data set [4] is “significant concentration-dependent downregulation”. For the same compound, in data set [5], the “average body weight difference between treatment and vehicle groups” value is on record as “non-significant”. Further, the “levels of p-Akt, p-mTOR and p-FAK” value in data set [9] is listed as “significant reductions”. In addition, the paxillin phosphorylation result in [9] was “phosphorylation reduction”. For the same compound, in data set [9] (compared to untreated cells), the p-MAPK level result is “dose-dependent downregulation”. In addition, the “level of p-c-Met in excised tumors” value in data set [10] was “significant decrease”.

These data come from paper PMC5079820 (Bioorganic & medicinal chemistry, 2016).
